In ChEMBL document CHEMBL5724801, “EUbOPEN Chemogenomics Library - Multiplex” (2024):
“And” between values parts separate entries of the source, which are not always exact repeats. Equal entries are not always repeated.

What was measured:
Type in all cases: toxicity, cell-based
[1] = test system: Fibroblast; test: Multiplex assay against human fibroblast
How it was run: (§1)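 Live cells carried four stains from seeding: Hoechst33342, BioTracker Green Microtubule Cytoskeleton Dye, MitoTracker Red and Annexin V Alexa Fluor 680. They were imaged on a CQ1 microscope at 37°C and 5% CO2 after compound addition. Using CellPathfinder machine-learning gating, cells were split into Hoechst high-intensity objects or normal cells, normal cells into healthy, pyknosed or fragmented nuclei, and pyknosed cells into mitotic or apoptotic; tubulin, mitochondrial-mass and membrane-permeability phenotypes are per cents of healthy-nucleus cells.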

[2] = test system: HEK-293T; test: Multiplex assay against HEK293T; conditions: human; how it was run: as §1
[3] = test system: U2OS; test: Multiplex assay against U2OS; conditions: human; how it was run: as §1
[4] = 12 h, 1 µM, compound concentration 1 uM
[5] = 12 h, 10 µM, compound concentration 10 uM
[6] = 24 h, 1 µM, compound concentration 1 uM
[7] = 24 h, 10 µM, compound concentration 10 uM
[8] = 48 h, 1 µM, compound concentration 1 uM
[9] = 48 h, 10 µM, compound concentration 10 uM

COc1cc(OC2CCN(C(C)=O)CC2)ccc1C(=O)N1CCC(N2C(=O)OCc3ccccc32)CC1
Population Apoptotic (%) [1, 4]: 41% and 40%
Population Fragmented Nuclei (%) [1, 4]: 12% and 29%
Population Healthy Nuclei (%) [1, 4]: 64% and 52%
Population Hoechst High Intensity Objects (%) [1, 4]: 5% and 3%
Population Membrane Permeable-Phenotype (%) [1, 4]: 2% and 0%
Population Mitochondria Different-Phenotype (%) [1, 4]: 5% and 3%
Population Mitotic Cells (%) [1, 4]: 58% and 59%
Population Normal (%) [1, 4]: 94% and 96%
Population Pyknosed Nuclei (%) [1, 4]: 22% and 17%
Population Tubulin-Different-Phenotype (%) [1, 4]: 32% and 34%
Total Cell Count [1, 4]: 157 and 159
Population Apoptotic (%) [1, 5]: 52% and 37%
Population Healthy Nuclei (%) [1, 5]: 73% and 40%
Population Hoechst High Intensity Objects (%) [1, 5]: 3% and 6%
Population Membrane Permeable-Phenotype (%) [1, 5]: 0% and 2%
Population Mitochondria Different-Phenotype (%) [1, 5]: 6% and 10%
Population Mitotic Cells (%) [1, 5]: 48% and 62%
Population Normal (%) [1, 5]: 96% and 93%
Population Pyknosed Nuclei (%) [1, 5]: 16% and 28%
Population Tubulin-Different-Phenotype (%) [1, 5]: 54% and 56%
Total Cell Count [1, 5]: 161 and 134
Population Apoptotic (%) [1, 6]: 63% and 48%
Population Fragmented Nuclei (%) [1, 6]: 19% and 28%
Population Healthy Nuclei (%) [1, 6]: 63% and 51%
Population Hoechst High Intensity Objects (%) [1, 6]: 1%
Population Membrane Permeable-Phenotype (%) [1, 6]: 0% and 5%
Population Mitochondria Different-Phenotype (%) [1, 6]: 4% and 3%
Population Mitotic Cells (%) [1, 6]: 36% and 51%
Population Normal (%) [1, 6]: 98%
Population Pyknosed Nuclei (%) [1, 6]: 17% and 19%
Population Tubulin-Different-Phenotype (%) [1, 6]: 32% and 31%
Total Cell Count [1, 6]: 170 and 155
Population Apoptotic (%) [1, 7]: 36% and 43%
Population Fragmented Nuclei (%) [1, 7]: 13% and 34%
Population Healthy Nuclei (%) [1, 7]: 74% and 48%
Population Hoechst High Intensity Objects (%) [1, 7]: 7%
Population Membrane Permeable-Phenotype (%) [1, 7]: 1% and 3%
Population Mitochondria Different-Phenotype (%) [1, 7]: 7% and 10%
Population Mitotic Cells (%) [1, 7]: 63% and 56%
Population Normal (%) [1, 7]: 92%
Population Pyknosed Nuclei (%) [1, 7]: 11% and 17%
Population Tubulin-Different-Phenotype (%) [1, 7]: 39% and 70%
Total Cell Count [1, 7]: 172 and 145
Population Apoptotic (%) [1, 8]: 40% and 58%
Population Fragmented Nuclei (%) [1, 8]: 14% and 32%
Population Healthy Nuclei (%) [1, 8]: 70% and 52%
Population Hoechst High Intensity Objects (%) [1, 8]: 7% and 3%
Population Membrane Permeable-Phenotype (%) [1, 8]: 0% and 4%
Population Mitochondria Different-Phenotype (%) [1, 8]: 5% and 4%
Population Mitotic Cells (%) [1, 8]: 59% and 41%
Population Normal (%) [1, 8]: 92% and 96%
Population Pyknosed Nuclei (%) [1, 8]: 14% and 15%
Population Tubulin-Different-Phenotype (%) [1, 8]: 35% and 43%
Total Cell Count [1, 8]: 160 and 163
Population Apoptotic (%) [1, 9]: 57% and 56%
Population Healthy Nuclei (%) [1, 9]: 79% and 51%
Population Hoechst High Intensity Objects (%) [1, 9]: 5% and 3%
Population Membrane Permeable-Phenotype (%) [1, 9]: 0% and 3%
Population Mitochondria Different-Phenotype (%) [1, 9]: 13% and 10%
Population Mitotic Cells (%) [1, 9]: 42% and 43%
Population Normal (%) [1, 9]: 94% and 96%
Population Pyknosed Nuclei (%) [1, 9]: 9% and 12%
Population Tubulin-Different-Phenotype (%) [1, 9]: 51% and 69%
Total Cell Count [1, 9]: 155 and 134
Population Apoptotic (%) [2, 4]: 28% and 48%
Population Fragmented Nuclei (%) [2, 4]: 5%
Population Healthy Nuclei (%) [2, 4]: 83% and 76%
Population Hoechst High Intensity Objects (%) [2, 4]: 7%
Population Membrane Permeable-Phenotype (%) [2, 4]: 0%
Population Mitochondria Different-Phenotype (%) [2, 4]: 37% and 59%
Population Mitotic Cells (%) [2, 4]: 71% and 51%
Population Normal (%) [2, 4]: 92%
Population Pyknosed Nuclei (%) [2, 4]: 11% and 18%
Population Tubulin-Different-Phenotype (%) [2, 4]: 26% and 21%
Total Cell Count [2, 4]: 477 and 381
Population Apoptotic (%) [2, 5]: 40% and 67%
Population Fragmented Nuclei (%) [2, 5]: 9% and 4%
Population Healthy Nuclei (%) [2, 5]: 77% and 80%
Population Hoechst High Intensity Objects (%) [2, 5]: 8% and 6%
Population Membrane Permeable-Phenotype (%) [2, 5]: 0%
Population Mitochondria Different-Phenotype (%) [2, 5]: 57% and 77%
Population Mitotic Cells (%) [2, 5]: 60% and 32%
Population Normal (%) [2, 5]: 91% and 93%
Population Pyknosed Nuclei (%) [2, 5]: 13% and 14%
Population Tubulin-Different-Phenotype (%) [2, 5]: 47% and 40%
Total Cell Count [2, 5]: 436 and 316
Population Apoptotic (%) [2, 6]: 28% and 48%
Population Fragmented Nuclei (%) [2, 6]: 9% and 7%
Population Healthy Nuclei (%) [2, 6]: 78% and 80%
Population Hoechst High Intensity Objects (%) [2, 6]: 4% and 6%
Population Membrane Permeable-Phenotype (%) [2, 6]: 2% and 0%
Population Mitochondria Different-Phenotype (%) [2, 6]: 25% and 40%
Population Mitotic Cells (%) [2, 6]: 71% and 51%
Population Normal (%) [2, 6]: 95% and 93%
Population Pyknosed Nuclei (%) [2, 6]: 11% and 12%
Population Tubulin-Different-Phenotype (%) [2, 6]: 17% and 15%
Total Cell Count [2, 6]: 598 and 491
Population Apoptotic (%) [2, 7]: 31% and 49%
Population Fragmented Nuclei (%) [2, 7]: 8% and 7%
Population Healthy Nuclei (%) [2, 7]: 78%
Population Hoechst High Intensity Objects (%) [2, 7]: 3% and 4%
Population Membrane Permeable-Phenotype (%) [2, 7]: 0%
Population Mitochondria Different-Phenotype (%) [2, 7]: 44% and 58%
Population Mitotic Cells (%) [2, 7]: 68% and 50%
Population Normal (%) [2, 7]: 96% and 95%
Population Pyknosed Nuclei (%) [2, 7]: 13% and 14%
Population Tubulin-Different-Phenotype (%) [2, 7]: 36% and 29%
Total Cell Count [2, 7]: 523 and 393
Population Apoptotic (%) [2, 8]: 20% and 33%
Population Fragmented Nuclei (%) [2, 8]: 13% and 11%
Population Healthy Nuclei (%) [2, 8]: 78% and 80%
Population Hoechst High Intensity Objects (%) [2, 8]: 3% and 2%
Population Membrane Permeable-Phenotype (%) [2, 8]: 1%
Population Mitochondria Different-Phenotype (%) [2, 8]: 19% and 23%
Population Mitotic Cells (%) [2, 8]: 79% and 66%
Population Normal (%) [2, 8]: 96% and 97%
Population Pyknosed Nuclei (%) [2, 8]: 8% and 7%
Population Tubulin-Different-Phenotype (%) [2, 8]: 13% and 12%
Total Cell Count [2, 8]: 902 and 655
Population Apoptotic (%) [2, 9]: 36%
Population Fragmented Nuclei (%) [2, 9]: 13% and 12%
Population Healthy Nuclei (%) [2, 9]: 78% and 80%
Population Hoechst High Intensity Objects (%) [2, 9]: 4% and 3%
Population Membrane Permeable-Phenotype (%) [2, 9]: 0%
Population Mitochondria Different-Phenotype (%) [2, 9]: 30% and 39%
Population Mitotic Cells (%) [2, 9]: 63%
Population Normal (%) [2, 9]: 95% and 96%
Population Pyknosed Nuclei (%) [2, 9]: 8% and 7%
Population Tubulin-Different-Phenotype (%) [2, 9]: 21% and 16%
Total Cell Count [2, 9]: 813 and 625
Population Apoptotic (%) [3, 4]: 50% and 66%
Population Fragmented Nuclei (%) [3, 4]: 22% and 20%
Population Healthy Nuclei (%) [3, 4]: 67% and 69%
Population Hoechst High Intensity Objects (%) [3, 4]: 0%
Population Membrane Permeable-Phenotype (%) [3, 4]: 5% and 11%
Population Mitochondria Different-Phenotype (%) [3, 4]: 3% and 7%
Population Mitotic Cells (%) [3, 4]: 50% and 33%
Population Normal (%) [3, 4]: 99%
Population Pyknosed Nuclei (%) [3, 4]: 9%
Population Tubulin-Different-Phenotype (%) [3, 4]: 3% and 8%
Total Cell Count [3, 4]: 233 and 130
Population Apoptotic (%) [3, 5]: 72% and 87%
Population Fragmented Nuclei (%) [3, 5]: 23% and 13%
Population Healthy Nuclei (%) [3, 5]: 62% and 77%
Population Hoechst High Intensity Objects (%) [3, 5]: 6% and 1%
Population Membrane Permeable-Phenotype (%) [3, 5]: 18% and 21%
Population Mitochondria Different-Phenotype (%) [3, 5]: 6% and 10%
Population Mitotic Cells (%) [3, 5]: 27% and 12%
Population Normal (%) [3, 5]: 93% and 98%
Population Pyknosed Nuclei (%) [3, 5]: 13% and 9%
Population Tubulin-Different-Phenotype (%) [3, 5]: 12% and 13%
Total Cell Count [3, 5]: 228 and 85
Population Apoptotic (%) [3, 6]: 82% and 76%
Population Fragmented Nuclei (%) [3, 6]: 20% and 22%
Population Healthy Nuclei (%) [3, 6]: 71% and 68%
Population Hoechst High Intensity Objects (%) [3, 6]: 1%
Population Membrane Permeable-Phenotype (%) [3, 6]: 3% and 7%
Population Mitochondria Different-Phenotype (%) [3, 6]: 2% and 5%
Population Mitotic Cells (%) [3, 6]: 17% and 23%
Population Normal (%) [3, 6]: 98%
Population Pyknosed Nuclei (%) [3, 6]: 8%
Population Tubulin-Different-Phenotype (%) [3, 6]: 2% and 3%
Total Cell Count [3, 6]: 288 and 163
Population Apoptotic (%) [3, 7]: 81% and 71%
Population Fragmented Nuclei (%) [3, 7]: 21% and 12%
Population Healthy Nuclei (%) [3, 7]: 60% and 80%
Population Hoechst High Intensity Objects (%) [3, 7]: 5% and 2%
Population Membrane Permeable-Phenotype (%) [3, 7]: 9% and 10%
Population Mitochondria Different-Phenotype (%) [3, 7]: 9% and 3%
Population Mitotic Cells (%) [3, 7]: 18% and 28%
Population Normal (%) [3, 7]: 94% and 97%
Population Pyknosed Nuclei (%) [3, 7]: 18% and 7%
Population Tubulin-Different-Phenotype (%) [3, 7]: 4% and 6%
Total Cell Count [3, 7]: 250 and 99
Population Apoptotic (%) [3, 8]: 80% and 65%
Population Fragmented Nuclei (%) [3, 8]: 17% and 23%
Population Healthy Nuclei (%) [3, 8]: 77% and 66%
Population Hoechst High Intensity Objects (%) [3, 8]: 3%
Population Membrane Permeable-Phenotype (%) [3, 8]: 3% and 10%
Population Mitochondria Different-Phenotype (%) [3, 8]: 1% and 5%
Population Mitotic Cells (%) [3, 8]: 19% and 35%
Population Normal (%) [3, 8]: 96%
Population Pyknosed Nuclei (%) [3, 8]: 5% and 9%
Population Tubulin-Different-Phenotype (%) [3, 8]: 2% and 4%
Total Cell Count [3, 8]: 388 and 213
Population Apoptotic (%) [3, 9]: 81% and 100%
Population Fragmented Nuclei (%) [3, 9]: 19% and 17%
Population Healthy Nuclei (%) [3, 9]: 66% and 78%
Population Hoechst High Intensity Objects (%) [3, 9]: 5% and 1%
Population Membrane Permeable-Phenotype (%) [3, 9]: 5% and 14%
Population Mitochondria Different-Phenotype (%) [3, 9]: 4% and 6%
Population Mitotic Cells (%) [3, 9]: 18% and 0%
Population Normal (%) [3, 9]: 95% and 98%
Population Tubulin-Different-Phenotype (%) [3, 9]: 3% and 8%
Total Cell Count [3, 9]: 320 and 130
